Results reported in ChEMBL document CHEMBL4270646, “Novel antimalarial chloroquine- and primaquine-quinoxaline 1,4-di-N-oxide hybrids: Design, synthesis, Plasmodium life cycle stage profile, and preliminary toxicity studies” (Eur J Med Chem, 2018).

Columns and labels:
Mus musculus = test: Acute toxicity in BALB/c mouse assessed as effect on body weight at 300 mg/kg, po administered as single dose measured every day for 14 days; assay type: organism-based; details: in vivo, 336 h
Procedure, shortened: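 Female BALB/c mice, 6-8 weeks old, 20-23 g, in groups of three. Single oral dose of 300 or 500 mg/kg; vehicle DMSO 100% given to controls. Mice watched for signs of toxicity for 4 h after dosing. Physical appearance, injury, pain and illness recorded daily for 14 days. Euthanasia in a CO2 chamber on day 14 or earlier if suffering.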

[1] = Cytotoxicity against human HepG2 cells expressing CD81 assessed as reduction in cell viability after 48 hrs by MTT assay; assay type: cell-based
Procedure, shortened: (§1)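 Cells seeded at 2 × 10^5 per well and allowed 24 h at 37°C, 5% CO2 to form a monolayer. Dilutions added in triplicate and incubated 48 h. MTT (2 mg/mL) then added for 4 h, followed by DMSO for 20 min at room temperature. Absorbance read at 550 nm; DMSO diluent and untreated cells served as negative controls. CC50 derived from the curve.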

[2] = Cytotoxicity against human primary hepatocytes assessed as reduction in cell viability after 48 hrs by MTT assay; assay type: cell-based, Hepatocyte; procedure, shortened: as §1
Plasmodium yoelii = test: Antiplasmodial activity against Plasmodium yoelii 17XNL sporozoites infected in BALB/c mouse assessed as parasite burden at 100 mg/kg, po measured at day 4 by […] (reference value: 0.06%); assay type: functional
Procedure, shortened: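 BALB/c mice (6-8 weeks, 20-23 g), n=4 per hybrid group and n=5 per control. Dosed orally at 100 mg/kg (100 µL) on days -1, 0, +1 and +2. Vehicle was DMSO 100%; primaquine diphosphate given at 30 mg/kg daily. On day 0, 5 x 10^3 cryopreserved P. yoelii 17XNL sporozoites injected i.v. Parasitaemia read by Giemsa smear and SYBR Green flow cytometry. Groups compared by Kruskal-Wallis test.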

## COc1cc(NC(C)CCCNC(=O)c2c(C)[n+]([O-])c3ccccc3[n+]2[O-])c2ncccc2c1 (centres undefined)
Mus musculus
  Activity: Non-Toxic
[1]
  CC50 at 48 h: > 213 µM
[2]
  CC50 at 48 h: > 213 µM
Plasmodium yoelii
  Activity: 0%
